Assay results pooled from the literature.
KIT D816V: Mast/stem cell growth factor receptor Kit (KIT, Homo sapiens, UniProt P10721, D816V)
KIT V559D: Mast/stem cell growth factor receptor Kit (KIT, Homo sapiens, UniProt P10721, V559D)
KIT autoinhibited: Mast/stem cell growth factor receptor Kit, autoinhibited (KIT, Homo sapiens, UniProt P10721)
KIT L576P: Mast/stem cell growth factor receptor Kit (KIT, Homo sapiens, UniProt P10721, L576P)
KIT D816H: Mast/stem cell growth factor receptor Kit (KIT, Homo sapiens, UniProt P10721, D816H)
KIT: Mast/stem cell growth factor receptor Kit (KIT, Homo sapiens, UniProt P10721)
KIT V559D/V654A: Mast/stem cell growth factor receptor Kit (KIT, Homo sapiens, UniProt P10721, V559D/V654A)
KIT T670I/V559D: Mast/stem cell growth factor receptor Kit (KIT, Homo sapiens, UniProt P10721, T670I/V559D)

| SMILES | target | assay | setting | remaining binding [%] |
| --- | --- | --- | --- | --- |
| CC(C)(C)c1ccc(-c2nc(CBr)nn2-c2cccc(O)c2)cc1 | KIT D816V | cell-free assay, competition with immobilised ligand | 10 µM | 95 |
| C[C@@]1(Cc2ccc(C#N)cc2)C(=O)N(c2cc(Cl)cc(Cl)c2)c2ncc(C(=O)NC3(c4nc(C5CCC5)no4)CC3)n21 | KIT V559D | cell-free assay, competition with immobilised ligand | 1 µM | 99 |
| Cc1nc(NC(=O)N2CCC[C@H]2C(N)=O)sc1-c1ccnc(C(C)(C)C(F)(F)F)c1 | KIT autoinhibited | binding, competition with immobilised ligand | 10 µM | 100 |
| c1cnn2ncc(-c3ccnc(N4CCC45COC5)n3)c2c1 | KIT V559D | binding | 1 µM | 78 |
| O=C(NCC1CCOCC1)c1n[nH]cc1NC(=O)c1c(F)cccc1F | KIT L576P | binding, competition with immobilised ligand | 1 µM | 100 |
| CN1CCN(c2ccc(Nc3nccc(-c4cccc([N+](=O)[O-])c4)n3)cc2C(F)(F)F)CC1 | KIT D816H | binding | 10 µM | 2.8 |
| O=C(NCc1ncc(C(F)(F)F)cc1Cl)c1ccc2c(c1)C1(CCS(=O)(=O)CC1)[C@H](C1CC1)N2S(=O)(=O)c1ccc(F)cc1 | KIT | cell-free assay, competition with immobilised ligand | 1 µM | 100 |
| C[C@@H]1CCN(c2nccc(-c3cnn4ncccc34)n2)C1 | KIT | binding | 1 µM | 100 |
| COc1cnc(Nc2cccc(S(N)(=O)=O)c2)nc1N1CCN(c2ccccc2)CC1 | KIT V559D/V654A | binding, competition with immobilised ligand | 1 µM | 97 |
| COc1cc(-c2cn(C3CCc4c(F)cccc4N(CC(F)(F)F)C3=O)nn2)ccc1-n1cnc(C)c1 (stereo not drawn) | KIT L576P | cell-free assay, competition with immobilised ligand | 1 µM | 100 |
| O=C(NCCCN1CCOCC1)c1ccc(Nc2ncc(Cl)c(-c3ccc(Cl)s3)n2)cc1 | KIT V559D/V654A | binding, competition with immobilised ligand | 1 µM | 9.9 |
| O=C(Nc1c[nH]nc1C(=O)NC1CCNCC1)c1cc(F)cc(F)c1 | KIT T670I/V559D | binding, competition with immobilised ligand | 1 µM | 100 |
| c1cncc(-c2cccc(Nc3nccc(NC4CCCCC4)n3)c2)c1 | KIT D816V | binding, competition with immobilised ligand | 10 µM | 0.75 |
| Nc1ncc2c(n1)-c1c([nH]c3ccc(C#CC4CC4)cc13)CCCC2 | KIT L576P | binding, competition with immobilised ligand | 1 µM | 100 |
| O=C(NCCCN1CCOCC1)c1ccc(Nc2nccc(-c3cc4ccccc4s3)n2)cc1 | KIT V559D | binding, competition with immobilised ligand | 1 µM | 26 |
| CNC(=O)[C@@H]1CC[C@@H](n2c(-c3ccc4cnccc4c3)nc3ccc(C(=O)NCc4cccc(C(N)=O)c4)cc32)C1 | KIT | binding, competition with immobilised ligand | 1 µM | 100 |
| CCN1CCN(Cc2ccc(C(=O)Nc3ccc(C)c(Oc4ccc5c(c4)CC(=O)N5)c3)cc2C(F)(F)F)CC1 | KIT V559D | binding, competition with immobilised ligand | 1 µM | 0.4 |
| CN(c1nccc(-c2cnn3ncccc23)n1)C1CC1 | KIT D816V | binding | 1 µM | 85 |

| SMILES | target | assay | setting | remaining binding [%] |
| --- | --- | --- | --- | --- |
| O=C(c1ccc(Nc2ncc(Cl)c(-c3cc4ccccc4s3)n2)cc1)N1CCC(N2CCCC2)CC1 | KIT autoinhibited | binding, competition with immobilised ligand | 1 µM | 74 |
| CN(C)c1ncc(F)c(-c2cnn3ncccc23)n1 | KIT autoinhibited | binding | 1 µM | 73 |
| COc1ncc2cc3ccccc3nc2c1C#N | KIT V559D | cell-free assay, competition with immobilised ligand | 5 µM | 94 |
| COc1ccnn2ncc(-c3ccnc(N(C)C)n3)c12 | KIT V559D | binding | 1 µM | 100 |
| COc1cnc(Nc2cccc(S(N)(=O)=O)c2)nc1N1CCN(c2ccccc2)C(=O)C1 | KIT D816V | binding, competition with immobilised ligand | 1 µM | 90 |
| CN1CCN(c2ccc(Nc3nccc(-c4ccccc4)n3)cc2C(F)(F)F)CC1 | KIT V559D/V654A | binding | 10 µM | 4 |
| CN(C)c1nccc(-c2cnc3ncccn23)n1 | KIT | binding | 1 µM | 69 |
| Cc1cnc(Nc2ccc(C(=O)N3CCC(N4CCCC4)CC3)cc2)nc1-c1cc2ccccc2s1 | KIT autoinhibited | binding, competition with immobilised ligand | 1 µM | 22 |
| O=C(Nc1cccnn1)N1CC(C/C=C/c2cncc(Oc3ccc(C(F)(F)F)cn3)n2)C1 | KIT V559D/V654A | cell-free assay, competition with immobilised ligand | 1 µM | 100 |
| C=CC(=O)N1CCC(C(=O)NCC(=O)N2CCN(c3nc(-c4cnc(N)nc4C(F)F)nc(N4CCOCC4)n3)CC2)CC1 | KIT D816H | binding, competition with immobilised ligand | 1 µM | 100 |
| COc1ccc2c(c1)O[C@@H](c1ccc(OC)c(OC)c1)C[C@H]2NC(=O)C1(c2ccc3c(c2)OC(F)(F)O3)CC1 | KIT L576P | cell-free assay, competition with immobilised ligand | 1 µM | 92 |
| N[C@@H]1CCN(c2nccc(-c3cnn4ncccc34)n2)C1 | KIT V559D | binding | 1 µM | 100 |
| CN(C)C(=O)Cn1cc(-c2nc(C3(c4ccc(-c5cnc(N)nc5)cc4)CC3)no2)cn1 | KIT | cell-free assay, competition with immobilised ligand | 1 µM | 93 |
| C[C@@H](c1ccc(-n2cnc3c(N)ncnc32)cc1)N1CCc2nn(C)c(Cc3ccccc3)c2C1=O | KIT T670I/V559D | binding, competition with immobilised ligand | 0.1 µM | 99 |
| O=C(N[C@H]1CCCCC/C=C\C2C[C@@]2(C(=O)O)NC(=O)[C@@H]2C[C@@H](Oc3ccncc3)CN2C1=O)OC1CCCC1 (stereo partly drawn) | KIT V559D/V654A | binding, competition with immobilised ligand | 1 µM | 63 |
| O=C(c1ccc(Nc2ncc(Cl)c(-c3ccc(Cl)s3)n2)cc1)N1CCC(N2CCCC2)CC1 | KIT autoinhibited | binding, competition with immobilised ligand | 1 µM | 7.2 |
| O=C(N1CCS(=O)(=O)CC1)N1C[C@H](c2ccc(OC(F)(F)F)cc2)C[C@H](c2nc(C3CC3)no2)C1 | Mast/stem cell growth factor receptor Kit (KIT, Homo sapiens, UniProt P10721, A829P) | cell-free assay, competition with immobilised ligand | 1 µM | 100 |
| O=C(c1ccc(Nc2nccc(-c3cc4ccccc4s3)n2)cc1)N1CCC(N2CCCC2)CC1 | KIT D816V | binding, competition with immobilised ligand | 1 µM | 15 |
